Source: ChEMBL document CHEMBL1155754, “Samioside, a new phenylethanoid glycoside with free-radical scavenging and antimicrobial activities from Phlomis samia” (J Nat Prod, 2001)
Converted amounts (≈) assume the structure as drawn.

Key:
Type in all cases: functional
[1] = test system: Radical scavenging activity; assay: Antioxidant activity assessed as DPPH free radical scavenging activity after 30 mins; parameters: concentration or dose not given beside the values
Outline: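 Sample mixed with DPPH in ethanol and left 30 min at 37 °C. Optical density read at 515 nm. Ethanol replaced DPPH for the blank and DMSO replaced sample for the control. IC50 (amount scavenging 50% of DPPH) came from regression of average percent DPPH reduction against concentration, over three separate tests.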

Staphylococcus aureus [2] = assay: Antimicrobial activity against Staphylococcus aureus ATCC 25923 by agar dilution method
Outline: (§1)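 Agar dilution against the listed ATCC bacterial strains. MIC taken as the lowest concentration preventing visible growth.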

Candida tropicalis = assay: Antimicrobial activity against Candida tropicalis ATCC 13801 by disk diffusion method
Outline: (§2)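 Bauer-Kirby disk diffusion against the listed ATCC bacterial and Candida strains. Growth inhibition read as zone of inhibition diameter (mm). Three repeat experiments, reported as averages.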

Nakaseomyces glabratus = assay: Antimicrobial activity against Candida glabrata ATCC 28838 by disk diffusion method; outline: as §2
Candida albicans = assay: Antimicrobial activity against Candida albicans ATCC 10231 by disk diffusion method
Outline: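 Bauer-Kirby disk diffusion against Candida albicans ATCC 10231; experiments repeated three times, results expressed as average values (zone of inhibition).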

Enterobacter cloacae [3] = assay: Antimicrobial activity against Enterobacter cloacae ATCC 13047 by disk diffusion method; outline: as §2
[4] = test system: Staphylococcus epidermidis; assay: Antimicrobial activity against Staphylococcus epidermidis ATCC 12228 by disk diffusion method; outline: as §2
[5] = test system: Staphylococcus epidermidis; assay: Antimicrobial activity against Staphylococcus epidermidis ATCC 12228 by agar dilution method; outline: as §1
Klebsiella pneumoniae [6] = assay: Antimicrobial activity against Klebsiella pneumoniae ATCC 13883 by agar dilution method; outline: as §1
Staphylococcus aureus [7] = assay: Antimicrobial activity against Staphylococcus aureus ATCC 25923 by disk diffusion method; outline: as §2
Escherichia coli [8] = assay: Antimicrobial activity against Escherichia coli ATCC 25922 by disk diffusion method; outline: as §2
Klebsiella pneumoniae [9] = assay: Antimicrobial activity against Klebsiella pneumoniae ATCC 13883 by disk diffusion method; outline: as §2
Pseudomonas aeruginosa [10] = assay: Antimicrobial activity against Pseudomonas aeruginosa ATCC 27853 by disk diffusion method; outline: as §2
Enterobacter cloacae [11] = assay: Antimicrobial activity against Enterobacter cloacae ATCC 13047 by agar dilution method; outline: as §1
Escherichia coli [12] = assay: Antimicrobial activity against Escherichia coli ATCC 25922 by agar dilution method; outline: as §1
Pseudomonas aeruginosa [13] = assay: Antimicrobial activity against Pseudomonas aeruginosa ATCC 27853 by agar dilution method; outline: as §1

With `COc1cc(-c2cc(=O)c3c(O)cc(O)cc3o2)ccc1O` the Activity [1] was less than 40%.
`COc1ccc(-c2oc3cc(O)cc(O)c3c(=O)c2OC)cc1` gave an Activity [1] of less than 40%.
Molecule `O=c1cc(-c2ccc(O)cc2)oc2cc(O)cc(O)c12` has an Activity [1] of less than 40%.
`C[C@@H]1O[C@@H](O[C@@H]2[C@@H](O)[C@H](OCCc3ccc(O)c(O)c3)O[C@H](CO)[C@H]2OC(=O)/C=C/c2ccc(O)c(O)c2)[C@H](O)[C@H](O)[C@H]1O` [ACETOSIDE] gave an Activity [1] greater than 70%, an IC50 [1] of 48.9 µM and an MIC (Staphylococcus aureus [2]) of 400 µg/mL (≈ 640 µM).
In the case of `C[C@@H]1[C@H](O)[C@@H](C)/C=C/C=C/C=C/C=C/C=C/C=C/C=C/[C@H](O[C@@H]2O[C@H](C)[C@@H](O)[C@H](N)[C@@H]2O)C[C@@H]2O[C@](O)(C[C@@H](O)C[C@@H](O)[C@H](O)CC[C@@H](O)C[C@@H](O)CC(=O)O[C@H]1C)C[C@H](O)[C@H]2C(=O)O` [AMPHOTERICIN B], the “inhibition zone (IZ)” value (Candida tropicalis) is reported as 22 mm, the “inhibition zone (IZ)” value (Nakaseomyces glabratus) is reported as 24 mm and the “inhibition zone (IZ)” value (Candida albicans) is reported as 20 mm.
Work on `O=C(O)/C=C/c1ccc(O)c(O)c1` [CAFFEIC ACID] yielded an IC50 [1] of 66.7 µM.
For `O=C(O)c1cc(O)c(O)c(O)c1` [GALLIC ACID], the IC50 [1] was 17.6 µM.
For `CCN[C@@H]1C[C@H](N)[C@@H](O[C@H]2OC(CN)=CC[C@H]2N)[C@H](O)[C@H]1O[C@H]1OC[C@](C)(O)[C@H](NC)[C@H]1O` [NETILMICIN], the “inhibition zone (IZ)” value (Enterobacter cloacae [3]) was 22 mm, the “inhibition zone (IZ)” value [4] was 24 mm and the MIC [5] was 4 µg/mL (≈ 8.41 µM). The MIC (Klebsiella pneumoniae [6]) was 8 µg/mL (≈ 16.8 µM), the “inhibition zone (IZ)” value (Staphylococcus aureus [7]) was 22 mm and the “inhibition zone (IZ)” value (Escherichia coli [8]) was 23 mm. The “inhibition zone (IZ)” value (Klebsiella pneumoniae [9]) was 25 mm, the “inhibition zone (IZ)” value (Pseudomonas aeruginosa [10]) was 20 mm and the MIC (Enterobacter cloacae [11]) was 8 µg/mL (≈ 16.8 µM). It also gave an MIC (Escherichia coli [12]) of 10 µg/mL (≈ 21 µM), an MIC (Pseudomonas aeruginosa [13]) of 8.8 µg/mL (≈ 18.5 µM) and an MIC (Staphylococcus aureus [2]) of 4 µg/mL (≈ 8.41 µM).
`C[C@@H]1O[C@@H](O[C@@H]2[C@@H](O)[C@H](OCCc3ccc(O)c(O)c3)O[C@H](CO)[C@H]2OC(=O)/C=C/c2ccc(O)c(O)c2)[C@H](O)[C@H](O)[C@H]1O[C@@H]1OC[C@](O)(CO)[C@H]1O` [SAMIOSIDE] was tested, and the “inhibition zone (IZ)” value (Enterobacter cloacae [3]) was 10 mm, the “inhibition zone (IZ)” value [4] was 16 mm and the MIC [5] was 480 µg/mL (≈ 634 µM). For the same molecule, the MIC (Klebsiella pneumoniae [6]) was 790 µg/mL (≈ 1040 µM), the “inhibition zone (IZ)” value (Staphylococcus aureus [7]) was 12 mm and the “inhibition zone (IZ)” value (Candida tropicalis) was 10 mm. The “inhibition zone (IZ)” value (Nakaseomyces glabratus) was 11 mm, the “inhibition zone (IZ)” value (Escherichia coli [8]) was 15 mm and the “inhibition zone (IZ)” value (Klebsiella pneumoniae [9]) was 11 mm. The “inhibition zone (IZ)” value (Pseudomonas aeruginosa [10]) was 10 mm, the “inhibition zone (IZ)” value (Candida albicans) was 8 mm and the Activity [1] was greater than 70%. The IC50 [1] was 23.8 µM, the MIC (Enterobacter cloacae [11]) was 890 µg/mL (≈ 1180 µM) and the MIC (Escherichia coli [12]) was 520 µg/mL (≈ 687 µM). The MIC (Pseudomonas aeruginosa [13]) was 850 µg/mL (≈ 1120 µM) and the MIC (Staphylococcus aureus [2]) was 460 µg/mL (≈ 608 µM).
